# Screening results (PubChem BioAssay)
# In the library only some 6.8% were active in any assay of this set; here they are far more common.
# MKP-1 inh: blocks human MKP-1 phosphatase activity. P28562. recombinant MKP-1, OMFP hydrolysis fluorescence. inhibition, %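 (compounds tested at a single concentration somewhere between 10 and 100 µM)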. hit rate 0.15% among 65,000. AID 374;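 active = inhibition above about 50%, limit read from the data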;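 also: 0% = DMSO max control wells and 100% = wells with enzyme stopped by NaOH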
# M1 antag: blocks the rat M1 muscarinic receptor response to acetylcholine; B-score at 10 µM; AID 628; CHO-M1 cells, Fluo-4 calcium, ACh EC80 antagonist mode; hits give low values; hit rate 3.4% among 64,000; P08482;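 active = calcium fluorescence response, raw or row-and-column corrected B-score, differing from the plate sample mean either way at a set confidence level, mostly lower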
# HER2 expr 66K: lowers expression of human Her2 kinase. SKBR-3 HER2 protein level, AlphaScreen, 18-24 h; hits give low values. AID 645. hit rate 0.69% among 65,000. HER2 level % of control, % at 10 µM;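 active = HER2 level under 5% of the carrier-only control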;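 also: 100% = DMSO carrier and 0% = 500 nM PU-H71 HSP90 inhibitor; lower value means stronger loss of Her2 protein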
# Cdc25B block: inhibitors of human Cdc25B phosphatase; hit rate 0.1% among 65,000; P30305; AID 368; recombinant Cdc25B, OMFP fluorescence Ex485/Em525; inhibition, %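 (compounds tested at 10 µM final in the well)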; in the data active = inhibition above about 50%
# M1 agonist: activates the M1 muscarinic receptor; CHO-M1 cells, Fluo-4 calcium fluorescence, agonist mode; hits give high values; B-score at 10 µM; hit rate 3% among 64,000; AID 626;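 active = fluorescence rise, raw or as B-score row- and column-corrected plate score, outside the 99.7% band of its plate's samples, either direction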
# HEK293 NFkB inh: inhibitors of the PMA/ionomycin-induced NF-kB reporter in HEK293 cells; HEK-293 NF-kB luciferase reporter, luminescence; hit rate 0.21% among 62,000; inhibition, % at 3 µM;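 active = inhibition above the mean of all tested compounds plus 3 SD, cut at about 40% in these data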;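 also: 0% = stimulated DMSO wells and 100% = 10 µM reference inhibitor 5653914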
#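 Reagent: PMA plus ionomycin mix as NF-kB-activating stimulus. Assay system: NF-kB luciferase reporter HEK-293 cells. Technique: luminescence from luciferase substrate reagent. Incubation: 1 h compound pre-incubation, 16 h PMA/ionomycin at 37 °C. Benchmarks: DMSO only as uninhibited control, 10 µM reference inhibitor as full inhibition. Repeats: tested once.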
# * marks the source's active call; other numbers are inactive results; / = not tested or not shown.
SMILES,MKP-1 inh,M1 antag,HER2 expr 66K,Cdc25B block,M1 agonist,HEK293 NFkB inh
Clc1ccc(Oc2nc(Oc3ccc(Cl)cc3)nc(N3CCOCC3)n2)cc1,2,/,83,-7,/,12
Cn1c(C(=O)N2CCN(c3cccc(C(F)(F)F)c3)CC2)cc2sccc21,30,0.17,113,-5,-0.33,3
O=C(NCCCc1ccccc1)c1ccncc1,-2,0.32,-5.5*,-5,-0.028,15
Cn1nc(CC(=O)Nc2ccc(N3CCN(C(=O)OC(C)(C)C)CC3)cc2)c2ccccc2c1=O,32,-1.9,80,-5,3.8,45*
COc1ccc(C(=O)CCN2CCCCCC2)cc1,-13,0.2,23,13,0.26,/
COc1ccc(Cl)c(NCCC(=O)O)c1,0,0.4,95,-6,0.98,12
O=C(CCCSc1nc2ccccc2[nH]1)NC1=NCCS1,4,1.7*,91,-9,1.3,5
Cc1ccc(C2CC(c3ccccc3OC(F)F)Nc3ncnn32)cc1 (configuration not stated),4,1.3*,94,2,0.84,6
COc1ccc(-c2oc3ncnc(NCCCN4CCOCC4)c3c2-c2ccc(OC)cc2)cc1,42,-0.76,-2.9*,-9,0.3,29
CCc1ccc(CNC(=O)CN2C(=O)COc3ccccc32)cc1,-1,-0.34,89,-16,-0.79,12
CCCn1c(=O)c2ccccc2n2c(SCC(=O)c3ccc(F)cc3)nnc12,27,-0.48,93,-4,-0.32,0
O=C(CSc1ccc2nnc(-c3cccnc3)n2n1)NCc1ccc2c(c1)OCO2,18,0.23,-17*,-2,1.1,6
CCOC(=O)CSc1nnnn1-c1cc(OC)c(Cl)cc1OC,6,0.3,70,51*,0.77,13
Cc1ccc(C)c(-c2nnc(OCC(=O)Nc3cc(C)on3)c3ccccc23)c1,17,0.27,74,0,-0.68,19
Cc1ccc(Cl)cc1N1CCN(C(c2cccnc2)c2nnnn2C2CCCCC2)CC1 (configuration not stated),26,0.23,69,-2,-0.042,-3
CC1CCN(c2nc3ccccc3nc2C(C#N)S(=O)(=O)c2ccccc2)CC1 (configuration not stated),0,0.52,80,-3,3.8*,4
Cn1c(=O)n(CCC(=O)O)c2ccccc21,-7,-0.059,114,-15,0.62,/
Cc1csc(=O)n1CCC(=O)O,-2,-0.098,107,-17,0.047,20
Cc1noc(C)c1C(=O)NCCCN1CCCC1=O,14,0.19,79,-9,1.2,5
O=C1c2ccccc2C(=O)N1Cc1nc2ccccc2c(=O)n1CCN1CCOCC1,5,0.47,152,0,-0.014,2
CC1CCCCN1Cc1nc2c(c(=O)n(C)c(=O)n2C)n1Cc1cccc2ccccc12 (configuration not stated),-6,0.64,97,-12,-0.46,11
CCCCOc1ccc(NC(=O)CSc2nnnn2C)cc1,4,-0.12,91,-4,0.36,4
O=C(NC(=O)c1cccc(OC(F)(F)C(F)F)c1)OC1CCS(=O)(=O)C1 (configuration not stated),-2,-19*,114,-14,22*,9
CCOc1ccc(OCc2cccc(C(=O)N3CCOCC3)c2)cc1,3,0.62,91,-11,-0.024,50*
c1ccc(-c2ccc(-c3nc(-c4ccccn4)no3)cc2)cc1,14,1.1,72,-17,0.89,/
CCc1nc(SCC(=O)N2CCCc3ccccc32)c2c(=O)n(C)c(=O)n(C)c2n1,-3,-1.8,80,-7,3.5*,0
C(=C\c1ccccc1)/CN1CCN(c2ncnc3c2oc2ccccc23)CC1,9,-0.65,139,-16,6.9*,18
CCCn1c(=O)c2ccccc2n2c(SCC(=O)c3ccccc3)nnc12,8,2.5*,103,-10,2.3,10
